ChEMBL document CHEMBL1909587, “Design, synthesis and biological study of novel pyrido[2,3-d]pyrimidine as anti-proliferative CDK2 inhibitors” (Eur J Med Chem, 2011)

Experiments:
HCT116 (Homo sapiens) = experiment: Growth inhibition of human HCT116 cells after 2 days by SRB assay; details: HCT116, 48 h
[1] = Inhibition of CDK4/cyclin D expressed in baculovirus infected insect Sf21 cells using [gamma-P32]ATP and histone H1 as substrate after 10 mins by radiometric assay
Summary of the method: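 20 µL reactions in 50 mM Tris-HCl with 10 µM ATP, 0.2 µCi [γ-32P]ATP, 10 mM MgCl2, 5 mM DTT, 4 µg histone H1 substrate; 10 min with inhibitor, stopped with 30% phosphoric acid. Spotted on P81 paper, washed five times in 10 mM Tris-HCl pH 8.0/0.1 M NaCl, radioactivity imaged; IC50 = concentration giving 50% inhibition.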

A-431 = experiment: Growth inhibition of human A431 cells after 2 days by SRB assay; type: functional; details: A-431, 48 h
Summary of the method: (§1)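 Cells kept in RPMI 1640 with 10% FBS at 37 °C, 5% CO2; 1000 cells/well plated, compounds added next day at various concentrations for two days. Fixed with 4% formalin, stained with 0.1% sulforhodamine B, dye eluted in 0.1 M Tris/HCl pH 8.0, absorbance at 520 nm. Triplicate, averaged; 0% = treatment-time absorbance, 100% = untreated two-day growth; GI50 = 50% growth inhibition.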

[2] = molecular target: Cyclin-dependent kinase 2/cyclin A (Homo sapiens, UniProt P24941); experiment: Inhibition of CDK2/cyclin A expressed in baculovirus infected insect Sf21 cells using [gamma-P32]ATP and histone H1 as substrate after 10 mins by radiometric assay
SNU-638 = experiment: Growth inhibition of human SNU638 cells after 2 days by SRB assay; type: functional; details: SNU-638, 48 h
Summary of the method: as §1

[3] = molecular target: Epidermal growth factor receptor (Homo sapiens, UniProt P00533); experiment: Inhibition of human EGFR
Epidermal growth factor receptor, sequence (P00533 whole entry, the tested form may be a part): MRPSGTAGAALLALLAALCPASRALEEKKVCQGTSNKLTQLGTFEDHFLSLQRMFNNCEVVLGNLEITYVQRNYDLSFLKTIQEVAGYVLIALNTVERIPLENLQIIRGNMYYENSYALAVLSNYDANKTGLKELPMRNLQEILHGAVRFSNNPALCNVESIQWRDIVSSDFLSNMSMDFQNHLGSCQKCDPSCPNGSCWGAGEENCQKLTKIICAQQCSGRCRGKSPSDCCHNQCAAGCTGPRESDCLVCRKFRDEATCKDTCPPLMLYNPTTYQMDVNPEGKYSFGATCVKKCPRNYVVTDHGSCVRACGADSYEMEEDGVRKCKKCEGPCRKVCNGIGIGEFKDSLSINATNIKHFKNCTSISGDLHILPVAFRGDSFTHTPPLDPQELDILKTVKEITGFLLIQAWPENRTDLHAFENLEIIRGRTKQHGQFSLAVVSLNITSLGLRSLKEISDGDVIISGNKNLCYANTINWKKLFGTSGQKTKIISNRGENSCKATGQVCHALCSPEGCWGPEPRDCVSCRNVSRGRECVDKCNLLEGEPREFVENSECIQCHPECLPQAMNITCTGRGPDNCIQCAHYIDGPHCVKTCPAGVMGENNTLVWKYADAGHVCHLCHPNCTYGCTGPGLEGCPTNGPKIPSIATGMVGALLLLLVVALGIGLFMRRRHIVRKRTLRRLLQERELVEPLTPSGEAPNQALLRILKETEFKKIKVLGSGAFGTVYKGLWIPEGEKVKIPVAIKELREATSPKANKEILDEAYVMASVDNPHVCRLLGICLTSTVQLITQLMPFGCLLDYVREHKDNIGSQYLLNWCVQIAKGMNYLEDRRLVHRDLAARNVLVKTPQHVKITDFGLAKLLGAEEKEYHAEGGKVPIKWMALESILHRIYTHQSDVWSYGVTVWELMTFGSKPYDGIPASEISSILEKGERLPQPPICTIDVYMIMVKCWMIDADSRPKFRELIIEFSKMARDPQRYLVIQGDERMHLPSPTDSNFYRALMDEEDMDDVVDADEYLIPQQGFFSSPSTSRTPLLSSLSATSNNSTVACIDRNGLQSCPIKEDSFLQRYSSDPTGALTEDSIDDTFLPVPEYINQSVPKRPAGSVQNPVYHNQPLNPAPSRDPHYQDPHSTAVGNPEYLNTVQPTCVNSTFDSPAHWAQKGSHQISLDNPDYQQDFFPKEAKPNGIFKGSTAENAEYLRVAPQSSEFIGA
Summary of the method: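 Kinase activity measured with the C-terminal human EGFR tyrosine kinase domain; IC50 taken as the inhibitor concentration giving 50% inhibition.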

Work on `N#Cc1cc2c(N)ncnc2nc1NCCO` yielded a GI50 (HCT116 (Homo sapiens)) of 4.5 µM, an IC50 [1] greater than 200 µM and a GI50 (A-431) of 26.6 µM. For the same molecule, the IC50 [2] was 29.5 µM, the GI50 (SNU-638) was 20.8 µM and the IC50 [3] was 93.3 µM.

In the case of `Cc1c(C#N)c(NCCO)nc2ncnc(N)c12`, the GI50 (HCT116 (Homo sapiens)) is reported as 4.1 µM, the IC50 [1] is reported as 36 µM and the GI50 (A-431) is reported as 5.06 µM. The IC50 [2] was 29.5 µM, the GI50 (SNU-638) was 2.58 µM and the IC50 [3] was greater than 100 µM.

`N#Cc1cc2c(N)ncnc2nc1Nc1ccc(S(N)(=O)=O)cc1` gave a GI50 (HCT116 (Homo sapiens)) of 19.3 µM, an IC50 [1] of 13 µM and a GI50 (A-431) of 7.8 µM. It also gave an IC50 [2] of 0.3 µM, a GI50 (SNU-638) of 7.57 µM and an IC50 [3] greater than 100 µM.

In the case of `Cc1c(C#N)c(Nc2ccc(S(N)(=O)=O)cc2)nc2ncnc(N)c12`, the GI50 (HCT116 (Homo sapiens)) is reported as 16.6 µM, the IC50 [1] is reported as 16 µM and the GI50 (A-431) is reported as 2.94 µM. For the same molecule, the IC50 [2] was 10 µM, the GI50 (SNU-638) was 6.2 µM and the IC50 [3] was greater than 100 µM.

In the case of `Nc1scc2c1c(NCCO)nc1ncnc(N)c12`, the GI50 (HCT116 (Homo sapiens)) is reported as 6.46 µM, the IC50 [1] is reported as 29 µM and the GI50 (A-431) is reported as 54.3 µM. It also gave an IC50 [2] of 0.5 µM, a GI50 (SNU-638) of 18.3 µM and an IC50 [3] greater than 100 µM.

Work on `Nc1scc2c1c(Nc1ccc(S(N)(=O)=O)cc1)nc1ncnc(N)c12` yielded a GI50 (HCT116 (Homo sapiens)) of 8.89 µM, an IC50 [1] greater than 120 µM and a GI50 (A-431) of 3.94 µM. For the same molecule, the IC50 [2] was 36.3 µM, the GI50 (SNU-638) was 2.56 µM and the IC50 [3] was 29.5 µM.

For `N#Cc1cc2c(N)nc(NCCO)nc2nc1NCCO`, the GI50 (HCT116 (Homo sapiens)) was 10.9 µM, the IC50 [1] was 28 µM and the GI50 (A-431) was 6.25 µM. The IC50 [2] was 6.3 µM, the GI50 (SNU-638) was 7.95 µM and the IC50 [3] was greater than 100 µM.

`Cc1c(C#N)c(NCCO)nc2nc(NCCO)nc(N)c12` showed a GI50 (HCT116 (Homo sapiens)) of 20.1 µM, an IC50 [1] of 10 µM and a GI50 (A-431) of 31.9 µM. The IC50 [2] was 3.8 µM, the GI50 (SNU-638) was 18.2 µM and the IC50 [3] was 47.9 µM.

`N#Cc1cc2c(N)nc(NCCO)nc2nc1Nc1ccc(S(N)(=O)=O)cc1` gave a GI50 (HCT116 (Homo sapiens)) of 48.2 µM, an IC50 [1] of 120 µM and a GI50 (A-431) of 36.3 µM. The IC50 [2] was 0.9 µM, the GI50 (SNU-638) was 35.8 µM and the IC50 [3] was greater than 100 µM.

In the case of `Cc1c(C#N)c(Nc2ccc(S(N)(=O)=O)cc2)nc2nc(NCCO)nc(N)c12`, the GI50 (HCT116 (Homo sapiens)) is reported as 38.2 µM, the IC50 [1] is reported as 95 µM and the GI50 (A-431) is reported as greater than 100 µM. The IC50 [2] was 3.1 µM, the GI50 (SNU-638) was 17.1 µM and the IC50 [3] was greater than 100 µM.

`Nc1scc2c1c(NCCO)nc1nc(NCCO)nc(N)c12` showed a GI50 (HCT116 (Homo sapiens)) of 11.4 µM, an IC50 [1] greater than 48 µM and a GI50 (A-431) of 4.6 µM. The IC50 [2] was 0.09 µM, the GI50 (SNU-638) was 2.57 µM and the IC50 [3] was 66.1 µM.

In the case of `Nc1scc2c1c(Nc1ccc(S(N)(=O)=O)cc1)nc1nc(NCCO)nc(N)c12`, the GI50 (HCT116 (Homo sapiens)) is reported as 47.7 µM, the IC50 [1] is reported as 44 µM and the GI50 (A-431) is reported as 21.9 µM. For the same molecule, the IC50 [2] was 8.1 µM, the GI50 (SNU-638) was 26.1 µM and the IC50 [3] was greater than 100 µM.

`COc1cccc2c1C(=O)c1c(O)c3c(c(O)c1C2=O)C[C@@](O)(C(=O)CO)C[C@@H]3O[C@H]1C[C@H](N)[C@H](O)[C@H](C)O1` [DOXORUBICIN] gave a GI50 (HCT116 (Homo sapiens)) of 0.13 µM and a GI50 (A-431) of 0.18 µM.

`Cn1cnc2c(NCc3ccccc3)nc(NCCO)nc21` [OLOMOUCINE] gave a GI50 (HCT116 (Homo sapiens)) of 12.1 µM, an IC50 [1] of 45 µM and a GI50 (A-431) of 16.6 µM. It also gave a GI50 (SNU-638) of 16.6 µM.

`CC[C@H](CO)Nc1nc(NCc2ccccc2)c2ncn(C(C)C)c2n1` [SELICICLIB] gave an IC50 [1] of 15 µM.
